The source of these data is ChEMBL document CHEMBL1122877, “New antihistaminic N-heterocyclic 4-piperidinamines. 1. Synthesis and antihistaminic activity of N-(4-piperidinyl)-1H-benzimidazol-2-amines” (1985).

Experiment [1] is described as follows: In vivo protection from compound 48/80 induced lethality test in rats 1 hour after subcutaneous administration. Type of experiment: functional. The note with it: Rattus norvegicus, sc. In outline:
(§1)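 Male inbred Wistar rats (240-260 g), fasted overnight, held at 21 ± 1 °C and 65 ± 5% RH. Dosed sc or orally, vehicle 0.9% NaCl. Endpoint is survival at 4 h. ED50 by Finney from 5 rats per dose, at least 3 doses from a geometric series 0.0025-40 mg/kg. Estimated ED50 uses at least 2 rats per dose.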

A short description of experiment [2]: In vivo anti-histaminic protection from 48/80 induced lethality in rats 2 hours after oral administration. The note with it: Rattus norvegicus. In kind it is functional. In a few lines:
as §1

A short description of experiment [3]: In vivo anti-histaminic protection from 48/80 induced lethality in rats 2 hour after oral administration. Type of experiment: functional. The note with it: Rattus norvegicus. In a few lines:
as §1

Experiment [4] has as its system Cavia porcellus. The experiment can be described thus: Protection against intravenous histamine lithality in Guinea pigs 3 hour after oral administration. Type of experiment: functional. The note with it: for ED50: read-out: PD50. In a few lines:
(§2)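 Male albino guinea pigs (280-360 g) given oral doses in 2-fold increments 3, 24 or 48 h before iv histamine dihydrochloride 1.25 mg/kg. Protection is survival at 1 h. PD50 by Finney from 4-6 animals per dose and time point, at least 3 doses from a geometric series 0.0025-5 mg/kg. Estimated PD50 uses at least 2 animals per dose.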

Experiment [5] relates to Cavia porcellus. The experiment can be described thus: Protection against intravenous histamine lithality in Guinea pigs 24 hour after oral administration. Type of experiment: functional. Conditions: for ED50: read-out: PD50. In outline: as §2
The subject of experiment [6] is Cavia porcellus. In words: Protection against intravenous histamine lithality in Guinea pigs 48 hour after oral administration. In kind it is functional. Conditions: read-out: PD50. In a few lines:
as §2

Experiment [7] addresses Histamine H1 receptor (Cavia porcellus) (UniProt P31389). The experiment can be described thus: In vitro inhibition of histamine(H1) induced contraction of guinea pig ileum. In kind it is functional, tissue-based. In a few lines: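 Isolated guinea pig ileum in a bath. Cumulative histamine curves every 5 min, logarithmically increasing doses (5.4 × 10^-8, 1.6 × 10^-7, 5.4 × 10^-7 M, ...) until maximal contraction. Repeated after 5 min antagonist contact, then washout and two further curves. Highest test dose normally 0.04 mg/L. A10 = antagonist concentration giving a 10-fold rightward shift of the histamine curve.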

A short description of experiment [8]: In vivo anti-histaminic protection from 48/80 induced lethality in rats 1 hour after subcutaneous administration. The note with it: Rattus norvegicus, sc. In kind it is functional. In a few lines: as §1

A value given as a limit tells only on which side of the number the result lay.

Chain of Histamine H1 receptor (Cavia porcellus) (P31389 whole entry): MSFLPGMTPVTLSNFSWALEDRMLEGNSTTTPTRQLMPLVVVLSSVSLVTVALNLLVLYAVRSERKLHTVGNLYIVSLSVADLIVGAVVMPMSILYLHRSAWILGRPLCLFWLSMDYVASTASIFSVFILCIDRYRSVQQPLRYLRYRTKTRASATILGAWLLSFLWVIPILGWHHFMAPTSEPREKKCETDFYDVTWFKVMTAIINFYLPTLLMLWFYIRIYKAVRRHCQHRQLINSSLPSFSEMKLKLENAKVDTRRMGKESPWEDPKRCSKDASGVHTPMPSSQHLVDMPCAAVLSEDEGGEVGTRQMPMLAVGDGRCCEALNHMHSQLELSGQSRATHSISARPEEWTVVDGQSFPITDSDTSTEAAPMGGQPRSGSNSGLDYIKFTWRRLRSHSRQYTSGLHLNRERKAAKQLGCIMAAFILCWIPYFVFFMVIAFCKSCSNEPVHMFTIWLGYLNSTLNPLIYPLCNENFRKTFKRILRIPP

`Clc1ccc(Cn2c(NC3CCN(CCc4ccccc4)CC3)nc3ccccc32)cc1` came in with an ED50 in experiment [1] of 2.5 mg/kg.
`CN(c1nc2ccccc2n1Cc1ccc(F)cc1)C1CCN(CCc2ccccc2)CC1`: the ED50 in experiment [1] and in experiment [2] was 1.25 mg/kg each time.
Turning to `COc1ccc(CCN2CCC(Nc3nc4ccccc4n3Cc3ccccc3)CC2)cc1OC`, the figures for the ED50 in experiment [1] and in experiment [2] were 1.25 mg/kg and above 2.5 mg/kg, respectively.
Regarding `O=c1[nH]c2ccccc2n1CCCN1CCN(C(c2ccccc2)c2ccccc2)CC1` [OXATOMIDE], the ED50 in experiment [3] is 5.37 mg/kg. For the same compound, the “PD 50” value in the experiment on Cavia porcellus [4] was 0.18 mg/kg; in the experiment with Cavia porcellus [5], above 5 mg/kg.
In experiment [1], `c1ccc(Cn2c(NC3CCN(CC4COc5ccccc5O4)CC3)nc3ccccc32)cc1` (stereo not drawn) came in with an ED50 of 2.5 mg/kg.
For `Cc1ccc(Cn2c(NC3CCN(CCc4ccccc4)CC3)nc3ccccc32)cc1`, the ED50 was found to be 1.25 mg/kg in experiment [1] and 2.5 mg/kg in experiment [2].
`Cc1ccc(Cn2c(N(C)C3CCN(CCc4ccccc4)CC3)nc3ccccc32)cc1`: the ED50 in experiment [1] turned out to be 2.5 mg/kg.
The compound `Fc1ccc(CN2CCC(Nc3nc4ccccc4n3Cc3ccccc3)CC2)cc1` gave an ED50 in experiment [1] of 2.5 mg/kg.
The same measure, in the same setting: the same measure for `CCCCN(c1nc2ccccc2[nH]1)C1CCN(CCc2ccccc2)CC1`: 2.5 mg/kg; for `CCn1c(N(Cc2ccccc2)C2CCN(CCc3ccccc3)CC2)nc2ccccc21`: above 2.5 mg/kg.
The same measure, in the same setting: under `CC(Cn1c(NC2CCN(CCc3ccccc3)CC2)nc2ccccc21)c1ccccc1` (stereo not drawn) stands 2.5 mg/kg; under `FC(F)(F)c1cccc(CCN2CCC(Nc3nc4ccccc4n3Cc3ccccc3)CC2)c1`, 2.5 mg/kg.
Consider `COc1ccccc1CCN1CCC(Nc2nc3ccccc3n2Cc2ccccc2)CC1`, for which the ED50 in experiment [1] was found to be 0.63 mg/kg; in experiment [2] it was 1.25 mg/kg.
The corresponding values for `COc1cccc(CCN2CCC(Nc3nc4ccccc4n3Cc3ccccc3)CC2)c1` are 0.63 mg/kg and 0.31 mg/kg.
The corresponding values for `COc1cc(CCN2CCC(Nc3nc4ccccc4n3Cc3ccccc3)CC2)cc(OC)c1OC` are 0.63 mg/kg and 1.25 mg/kg.
The matching figures for `CN(C)CCC(c1ccc(Cl)cc1)c1ccccn1` (stereo not drawn) [CHLORPHENIRAMINE]: 0.77 mg/kg and 37.4 mg/kg.
As for `CC(c1ccccc1)N1CCC(Nc2nc3ccccc3n2Cc2ccccc2)CC1` (stereo not drawn), the ED50 in experiment [1] is 1.25 mg/kg; in experiment [2], above 2.5 mg/kg.
In turn, `CCCCn1c(NC2CCN(CCc3ccccc3)CC2)nc2ccccc21` had an ED50 in experiment [1] of 2.5 mg/kg.
For the compound `Oc1nc2ccccc2n1CCCN1CCC(Nc2nc3ccccc3n2Cc2ccccc2)CC1`, the ED50 in experiment [1] was 1.25 mg/kg; with Cavia porcellus [6], above 0.6 mg/kg; in the experiment with Cavia porcellus [4] it was 0.16 mg/kg; with Cavia porcellus [5], 0.6 mg/kg; in experiment [2] it was 2.5 mg/kg.
For the compound `CCCCCn1c(NC2CCN(CCc3ccccc3)CC2)nc2ccccc21`, the ED50 in experiment [1] came out at 2.5 mg/kg.
Take `CCOc1ccc(CCN2CCC(Nc3nc4ccccc4n3Cc3ccccc3)CC2)cc1`: the ED50 in experiment [1] turned out to be 1.25 mg/kg; in experiment [2], 0.63 mg/kg.
In experiment [1], `O=C(CCCN1CCC(Nc2nc3ccccc3n2Cc2ccccc2)CC1)c1ccc(F)cc1` showed an ED50 of 2.5 mg/kg.
Turning to `CCn1c(N(C)C2CCN(CCc3ccccc3)CC2)nc2ccccc21`, the values for the ED50 in experiment [1] and in experiment [2] were 0.63 mg/kg and above 2.5 mg/kg, respectively.
The corresponding values for `Fc1ccc(CCN2CCC(Nc3nc4ccccc4n3Cc3ccccc3)CC2)cc1` are 1.25 mg/kg and above 2.5 mg/kg.
The matching figures for `C=CCN1CCC(Nc2nc3ccccc3n2Cc2ccccc2)CC1`: 0.63 mg/kg and 0.63 mg/kg.
The corresponding values for `CC(c1ccc(F)cc1)n1c(NC2CCN(CCc3ccccc3)CC2)nc2ccccc21` (stereo not drawn) are 1.25 mg/kg and above 2.5 mg/kg.
In the case of `CN1CCC(Nc2nc3ccccc3n2C)CC1`, in experiment [1], the ED50 is above 2.5 mg/kg.
Still for that read-out and setting: the same measure for `CCn1c(NC2CCN(CCc3ccccc3)CC2)nc2ccccc21`: 2.5 mg/kg.
With `Cc1cccc(CCN2CCC(Nc3nc4ccccc4n3Cc3ccccc3)CC2)c1`, the ED50 worked out at 1.25 mg/kg in experiment [1] and 2.5 mg/kg in experiment [2].
For the compound `CN(C)CCOC(c1ccccc1)c1ccccc1` [DIPHENHYDRAMINE], the ED50 was 4 mg/kg in experiment [1], above 2.5 mg/kg in the experiment with Cavia porcellus [4] and 37.4 mg/kg in experiment [2]. In experiment [7], the A10 stood at 0.66 mg/L.
Take `CN(c1nc2ccccc2n1Cc1ccccc1)C1CCN(CCc2ccccc2)CC1`: the ED50 in experiment [1] came to 2.5 mg/kg.
For the compound `c1ccc(Cn2c(NC3CCN(CCc4cccs4)CC3)nc3ccccc32)cc1`, the ED50 in experiment [1] came to 0.63 mg/kg.
As to `c1ccc(CCCN2CCC(Nc3nc4ccccc4n3Cc3ccccc3)CC2)cc1`, the ED50 in experiment [1] was 2.5 mg/kg; in the experiment on Cavia porcellus [6], above 0.6 mg/kg; in the experiment on Cavia porcellus [4], 0.35 mg/kg; with Cavia porcellus [5], 0.35 mg/kg.
`CCn1nnn(CCN2CCC(Nc3nc4ccccc4n3Cc3ccccc3)CC2)c1=O`: the ED50 in experiment [1] was 0.31 mg/kg; in experiment [2] it was above 2.5 mg/kg.
As for `c1ccc(CCN2CCC(Nc3nc4ccccc4n3Cc3ccccn3)CC2)cc1`, the ED50 was 0.16 mg/kg in experiment [1]; above 0.16 mg/kg with Cavia porcellus [6]; 0.12 mg/kg in the experiment with Cavia porcellus [4]; 0.12 mg/kg with Cavia porcellus [5]; 2.5 mg/kg in experiment [2].
On to `Fc1ccc(Cn2c(NC3CCN(CCc4ccccc4)CC3)nc3ccccc32)cc1`, for which the ED50 came out at 0.31 mg/kg in experiment [1]; 0.12 mg/kg in the experiment with Cavia porcellus [6]; 0.45 mg/kg with Cavia porcellus [4]; 0.08 mg/kg in the experiment with Cavia porcellus [5]; 0.63 mg/kg in experiment [2].
In turn, `CC(c1ccccc1)n1c(NC2CCN(CCc3ccccc3)CC2)nc2ccccc21` (stereo not drawn) returned an ED50 in experiment [1] of 2.5 mg/kg.
On the same count and under the same terms, the same measure for `Clc1ccc(CCN2CCC(Nc3nc4ccccc4n3Cc3ccccc3)CC2)cc1`: 2.5 mg/kg.
Turning to `c1ccc(CCN2CCC(Nc3nc4ccccc4n3Cc3ccccc3)CC2)cc1`, the ED50 in the experiment with Cavia porcellus [6] is 0.25 mg/kg; with Cavia porcellus [4] it was 0.25 mg/kg; in the experiment with Cavia porcellus [5], 0.35 mg/kg; in experiment [2], 3.5 mg/kg.
Regarding `Brc1ccc(Cn2c(NC3CCN(CCc4ccccc4)CC3)nc3ccccc32)cc1`, the ED50 in experiment [1] was 1.25 mg/kg.
Same read-out and setting: under `N#CC1(c2ccccc2)CCC(N2CCC(Nc3nc4ccccc4n3Cc3ccccc3)CC2)CC1` (stereo not drawn) stands 2.5 mg/kg; under `CCCCn1c(N(C)C2CCN(CCc3ccccc3)CC2)nc2ccccc21`, 2.5 mg/kg.
Turning to `OC(COc1ccccc1)CN1CCC(Nc2nc3ccccc3n2Cc2ccccc2)CC1` (stereo not drawn), the ED50 is 1.25 mg/kg in experiment [1]; above 0.6 mg/kg in the experiment on Cavia porcellus [6]; 0.35 mg/kg in the experiment on Cavia porcellus [4]; 0.6 mg/kg in the experiment on Cavia porcellus [5]; 0.63 mg/kg in experiment [2].
`CN(c1nc2ccccc2n1Cc1ccc(Br)cc1)C1CCN(CCc2ccccc2)CC1` returned an ED50 in experiment [1] of 2.5 mg/kg.
`CCCCN1CCC(Nc2nc3ccccc3n2Cc2ccccc2)CC1`: the figures for the ED50 in experiment [8] and in experiment [3] were 0.31 mg/kg and above 2.5 mg/kg, respectively.
`C(=C\c1ccccc1)/CN1CCC(Nc2nc3ccccc3n2Cc2ccccc2)CC1`: the ED50 in experiment [1] was 1.25 mg/kg; in experiment [2], above 2.5 mg/kg.
`CN1CCC(=C2c3ccccc3CCc3cccnc32)CC1` [AZATADINE]: the ED50 was 0.049 mg/kg in experiment [1]; above 2.5 mg/kg in the experiment on Cavia porcellus [6]; 0.014 mg/kg in the experiment on Cavia porcellus [4]; 1.36 mg/kg in the experiment with Cavia porcellus [5]; 0.48 mg/kg in experiment [2].
Take `c1ccc(CCN2CCC(Nc3nc4ccccc4n3CCc3ccccc3)CC2)cc1`: in experiment [1], the ED50 was above 2.5 mg/kg.
Take `Fc1ccccc1Cn1c(NC2CCN(CCc3ccccc3)CC2)nc2ccccc21`: the results for the ED50 in experiment [1] and in experiment [2] were 1.25 mg/kg and 2.5 mg/kg, respectively.
As to `Oc1nc2ccccc2n1CCN1CCC(Nc2nc3ccccc3n2Cc2ccccc2)CC1`, the ED50 was 0.31 mg/kg in experiment [1], 0.35 mg/kg in the experiment on Cavia porcellus [4], above 0.6 mg/kg with Cavia porcellus [5] and 2.5 mg/kg in experiment [2].
For the compound `c1ccc(Cn2c(NC3CCN(C4CCCCC4)CC3)nc3ccccc32)cc1`, the values for the ED50 in experiment [8] and in experiment [3] were 0.63 mg/kg and above 2.5 mg/kg, respectively.
With `c1ccc(Cn2c(NC3CCN(CCCOc4ccccc4)CC3)nc3ccccc32)cc1`, the ED50 in experiment [1] and in experiment [2] was 0.63 mg/kg each time.
Turning to `COc1ccc(CCN2CCC(Nc3nc4ccccc4n3Cc3ccccc3)CC2)cc1`, the ED50 in experiment [1] amounted to 1.25 mg/kg; in the experiment on Cavia porcellus [6] it was 0.16 mg/kg; with Cavia porcellus [4], 0.25 mg/kg; with Cavia porcellus [5], 0.08 mg/kg; in experiment [2], 0.63 mg/kg.
For the compound `CN1CCC(Nc2nc3ccccc3n2Cc2ccccc2)CC1`, the ED50 was 0.31 mg/kg in experiment [8] and above 2.5 mg/kg in experiment [3].
